In article PMC10613959 (Toxicological Sciences, 2023):
Where two headings read alike, the source gives them in different places.

Key:
[1] = Blood partitioning assay for Rbp; assay type: in vitro ADME; settings: both, human
How it was run: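 Fresh pooled mixed-gender human whole blood (lithium heparin) and reference plasma centrifuged from the same blood were each incubated with 5 µM test compound at 37°C, n = 3. Reactions were stopped at 0 and 60 min. Rbp was derived by LC-MS/MS from test compound concentration in control plasma versus whole-blood supernatant. Chlorthalidone 5 µM served as positive control.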

Cross filtration = assay type: in vitro ADME; settings: both, human, pooled human plasma
How it was run: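 Modified cross-ultrafiltration: 10 µM test compound in pooled mixed-gender human plasma, 60 min at 37°C, n = 3, then ultrafiltered beside blank plasma. Each retentate was mixed into the partner filtrate and the regenerated samples analysed by LC-MS/MS. Warfarin 10 µM was positive control. Stability was checked at 60 min against non-incubated control. Recovery-corrected mean PPB from filtrate; Fup = 100 − PPB.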

[2] = Metabolic stability in primary human hepatocytes in suspension; assay type: in vitro ADME; settings: human, cryopreserved human hepatocytes in suspension (5 donor pool)
How it was run: (§1)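 Cryopreserved human hepatocytes (5-donor pool, 0.8 × 10^6 cells/ml) in Williams E medium (25 mM HEPES, 2 mM L-glutamine) were incubated with test compound at 0.1, 1 and 10 µM, 37°C, n = 3. Sampled at 0, 15, 60, 90, 180 and 240 min; solvent ≤0.5% DMSO or 1% ACN. Heat-inactivated hepatocytes were the negative control. Parent loss was measured by LC-MS. CLint = −k·V (k, slope of log concentration vs time; V, incubation volume/cell number).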

human hepatocytes = assay: as above; assay type: in vitro ADME; settings: for depletion in suspension hepatocytes: human suspension hepatocytes, compared with Naloxone
How it was run: as §1

[3] = Skin absorption parameters; parameters: species or system human; settings: Fitted; for Vehicle/water partition coefficient: vehicle/formulation specific
How it was run: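 A skin model in GastroPlus TCAT started from in silico predicted values for the vehicle, stratum corneum, epidermis and dermis. Its diffusivities and partition coefficients were fitted to skin penetration data: receptor-fluid time course where available, plus skin wash and layer distribution. Parameters were adjusted to minimise model–data difference and then used in the human dermal model. Vehicle/water partitioning is formulation-specific.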

[4] = Scaling of in vitro CLint to in vivo CLint and CLliver; parameters: species or system human; settings: scaled from the mean in vitro CLint
How it was run: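 Mean in vitro hepatocyte CLint was scaled to in vivo CLint (l/h) using a scaling factor: million cells per gram of liver × grams of liver weight. In vivo CLint was then converted to hepatic clearance with two variations of the well-stirred liver model.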

[5] = PBK population simulation of plasma concentrations; parameters: species or system human
How it was run: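 GastroPlus population simulations reproduced the clinical designs. Lotion or non-aerosol spray, 2 mg/cm2 over 75% body surface, once at 0 h on day 1 and 4 times daily at 2-h intervals on days 2–4 (mixed multiple-dose profile). Alternatively, a 4% formulation over 90% body surface, about 22 mg/kg bw, in 3 male and 3 female subjects. Simulated-mean/observed-mean ratios for Cmax and AUC0−t; 10th–90th percentiles generated.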

[6] = human skin, cited from earlier work
[7] = human plasma, topical sunscreen, ref Matta et al., 2020, cited from earlier work
[8] = Ex vivo skin penetration study of radiolabeled OMC; assay type: in vitro ADME; settings: human skin; for Dermal delivery (Epidermis + Dermis + Receptor fluid), 14C-OMC / Dermis, distribution of 14C-OMC / Epidermis, distribution of 14C-OMC / Receptor fluid, distribution of 14C-OMC / Skin excess, distribution of 14C-OMC / Total recovery, 14C-OMC / Total strips (1–20), distribution of 14C-OMC: mean
How it was run: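 Dermatomed skin, 350–450 µm, in flow-through diffusion cells (1 cm2 area), unoccluded, surface at 32°C ± 1°C. Receptor fluid (5% w/w BSA, 0.9% NaCl) flowed at 1.5 ml/h and was collected hourly. Runs ended at 30 min, 1, 2, 4, 8 h (n = 5) or 24 h (n = 12). Up to 20 tape strips; epidermis heat-separated from dermis; compartments counted by scintillation. Dermal delivery = epidermis + dermis + receptor fluid.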

[9] = target dose 300 µg/cm^2, ref SCCS, 2021

CCCCC(CC)COC(=O)C(C#N)=C(c1ccccc1)c1ccccc1 (centres unmarked) [Octocrylene, octocrylene]
blood plasma ratio at 60 min, 5 µM [1]: 0.73 | fraction unbound at 60 min, 10 µM (Cross filtration): 0.0014 | hepatocyte CLint [2]: 16.9 µL/min/1e6 cells | hepatocyte CLint at 0.1 µM [2]: 27.8 µL/min/1e6 cells | hepatocyte CLint at 1 µM [2]: 15.2 µL/min/1e6 cells | hepatocyte CLint at 10 µM [2]: 7.6 µL/min/1e6 cells | depletion in suspension hepatocytes (human hepatocytes): medium to fast depletion | Dermis diffusivity [3]: 6.0E−08 cm^2/s | Dermis/water partition coefficient [3]: 7.0E−01 | Epidermis diffusivity [3]: 2.0E−08 cm^2/s | Epidermis/water partition coefficient [3]: 6.0E+02 | Stratum corneum diffusivity [3]: 2.0E−11 cm^2/s | Stratum corneum/water partition coefficient [3]: 2.0E+03 | Vehicle diffusivity [3]: 6.2E−09 cm^2/s | Vehicle/water partition coefficient [3]: 4.0E+05 | In vivo CLint scaled [4]: 121.7 l/h/kg liver | AUC0 − t Fold Difference (Simulated Mean/Observed Mean) ([5]; Day 1): 1.4 | Cmax Fold Difference (Simulated Mean/Observed Mean) ([5]; Day 1): 1.2 | AUC0 − t Fold Difference (Simulated Mean/Observed Mean) ([5]; Day 4): 1.4 | Cmax Fold Difference (Simulated Mean/Observed Mean) ([5]; Day 4): 0.6 | Dermal delivery (Epidermis + dermis + receptor fluid), 14C-octocrylene ([6]; 24 h, mean, ref SCCS (2021)): 0.15% | Dermis, distribution of 14C-octocrylene ([6]; 24 h, mean, ref SCCS (2021)): 0.012% | Epidermis, distribution of 14C-octocrylene ([6]; 24 h, mean, ref SCCS (2021)): 0.14% | Receptor fluid, distribution of 14C-octocrylene ([6]; 24 h, mean, ref SCCS (2021)): 0.0001% | Skin excess, distribution of 14C-octocrylene ([6]; 24 h, mean, ref SCCS (2021)): 97.96% | Total recovery, 14C-octocrylene ([6]; 24 h, mean, ref SCCS (2021)): 98.8% | Total strips (1–20), distribution of 14C-octocrylene ([6]; 24 h, mean, ref SCCS (2021)): 0.69% | absorbed dose into receptor fluid [6, 9]: negligible | dermal delivered fraction of the applied dose [6, 9]: less than 0.4% | Observed AUC0 − t, Geometric mean ([7]; Day 1): 20.0 ng·h/mL | Observed AUC0 − t, Range ([7]; Day 1): 6.4 to 38.1 ng·h/mL | Observed Cmax, Range ([7]; Day 1): 0.5 to 3.6 ng/mL | Observed AUC0 − t, Geometric mean ([7]; Day 4): 94.7 ng·h/mL | Observed AUC0 − t, Range ([7]; Day 4): 41.4 to 210.0 ng·h/mL | Observed Cmax, Range ([7]; Day 4): 2.6 to 38.7 ng/mL

CCCCC(CC)COC(=O)C=Cc1ccc(OC)cc1 (centres unmarked) [OMC, octyl methoxycinnamate]
blood plasma ratio at 60 min, 5 µM [1]: 0.73 | fraction unbound at 60 min, 10 µM (Cross filtration): 0.0004 | dermal delivered fraction of the applied dose ([8]; all the conditions (30 min to 24 h), target dose 200 µg/cm^2): less than 0.5% | Dermal delivery (Epidermis + Dermis + Receptor fluid), 14C-OMC ([8]; terminated at 30 min): 0.10% | Dermis, distribution of 14C-OMC ([8]; terminated at 30 min): 0.004% | Epidermis, distribution of 14C-OMC ([8]; terminated at 30 min): 0.07% | Receptor fluid, distribution of 14C-OMC ([8]; terminated at 30 min): 0.02% | Skin excess, distribution of 14C-OMC ([8]; terminated at 30 min): 91.04% | Total recovery, 14C-OMC ([8]; terminated at 30 min): 91.65% | Total strips (1–20), distribution of 14C-OMC ([8]; terminated at 30 min): 0.51% | Dermal delivery (Epidermis + Dermis + Receptor fluid), 14C-OMC ([8]; terminated at 1 h): 0.06% | Dermis, distribution of 14C-OMC ([8]; terminated at 1 h): 0.01% | Epidermis, distribution of 14C-OMC ([8]; terminated at 1 h): 0.04% | Receptor fluid, distribution of 14C-OMC ([8]; terminated at 1 h): 0.003% | Skin excess, distribution of 14C-OMC ([8]; terminated at 1 h): 112.02% | Total recovery, 14C-OMC ([8]; terminated at 1 h): 112.38% | Total strips (1–20), distribution of 14C-OMC ([8]; terminated at 1 h): 0.30% | Dermal delivery (Epidermis + Dermis + Receptor fluid), 14C-OMC ([8]; terminated at 2 h): 0.11% | Dermis, distribution of 14C-OMC ([8]; terminated at 2 h): 0.005% | Epidermis, distribution of 14C-OMC ([8]; terminated at 2 h): 0.06% | Receptor fluid, distribution of 14C-OMC ([8]; terminated at 2 h): 0.04% | Skin excess, distribution of 14C-OMC ([8]; terminated at 2 h): 89.22% | Total recovery, 14C-OMC ([8]; terminated at 2 h): 90.06% | Total strips (1–20), distribution of 14C-OMC ([8]; terminated at 2 h): 0.73% | Dermal delivery (Epidermis + Dermis + Receptor fluid), 14C-OMC ([8]; terminated at 4 h): 0.12% | Dermis, distribution of 14C-OMC ([8]; terminated at 4 h): 0.01% | Epidermis, distribution of 14C-OMC ([8]; terminated at 4 h): 0.05% | Receptor fluid, distribution of 14C-OMC ([8]; terminated at 4 h): 0.06% | Skin excess, distribution of 14C-OMC ([8]; terminated at 4 h): 100.26% | Total recovery, 14C-OMC ([8]; terminated at 4 h): 100.75% | Total strips (1–20), distribution of 14C-OMC ([8]; terminated at 4 h): 0.37% | Dermal delivery (Epidermis + Dermis + Receptor fluid), 14C-OMC ([8]; terminated at 8 h): 0.20% | Dermis, distribution of 14C-OMC ([8]; terminated at 8 h): 0.01% | Epidermis, distribution of 14C-OMC ([8]; terminated at 8 h): 0.10% | Receptor fluid, distribution of 14C-OMC ([8]; terminated at 8 h): 0.09% | Skin excess, distribution of 14C-OMC ([8]; terminated at 8 h): 113.76% | Total recovery, 14C-OMC ([8]; terminated at 8 h): 114.46% | Total strips (1–20), distribution of 14C-OMC ([8]; terminated at 8 h): 0.50% | Dermal delivery (Epidermis + Dermis + Receptor fluid), 14C-OMC ([8]; terminated at 24 h): 0.28% | Dermis, distribution of 14C-OMC ([8]; terminated at 24 h): 0.02% | Epidermis, distribution of 14C-OMC ([8]; terminated at 24 h): 0.21% | Receptor fluid, distribution of 14C-OMC ([8]; terminated at 24 h): 0.06% | Skin excess, distribution of 14C-OMC ([8]; terminated at 24 h): 100.26% | Total recovery, 14C-OMC ([8]; terminated at 24 h): 100.96% | Total strips (1–20), distribution of 14C-OMC ([8]; terminated at 24 h): 0.41% | hepatocyte CLint [2]: 43.3 µL/min/1e6 cells | hepatocyte CLint at 10 µM [2]: 43.3 µL/min/1e6 cells | depletion in suspension hepatocytes (human hepatocytes): medium to fast depletion | Dermis diffusivity [3]: 1.0E−07 cm^2/s | Dermis/water partition coefficient [3]: 7.0E−01 | Epidermis diffusivity [3]: 3.0E−08 cm^2/s | Epidermis/water partition coefficient [3]: 2.0E+01 | Stratum corneum diffusivity [3]: 2.0E−10 cm^2/s | Stratum corneum/water partition coefficient [3]: 4.5E+02 | Vehicle diffusivity [3]: 7.0E−12 cm^2/s | Vehicle/water partition coefficient [3]: 1.5E+05 | In vivo CLint scaled [4]: 312.0 l/h/kg liver | AUC0 − t Fold Difference (Simulated Mean/Observed Mean) ([5]; Day 1): 1.5 | Cmax Fold Difference (Simulated Mean/Observed Mean) ([5]; Day 1): 1.5 | AUC0 − t Fold Difference (Simulated Mean/Observed Mean) ([5]; Day 4): 2.7 | Cmax Fold Difference (Simulated Mean/Observed Mean) ([5]; Day 4): 1.3 | Observed AUC0 − t, Geometric mean ([7]; Day 1): 21.6 ng·h/mL | Observed AUC0 − t, Range ([7]; Day 1): 2.7 to 57.7 ng·h/mL | Observed Cmax, Range ([7]; Day 1): 0.6 to 5 ng/mL | Observed AUC0 − t, Geometric mean ([7]; Day 4): 103.4 ng·h/mL | Observed AUC0 − t, Range ([7]; Day 4): 45.1 to 213.5 ng·h/mL | Observed Cmax, Range ([7]; Day 4): 2.6 to 30.6 ng/mL

C=CCN1CC[C@]23c4c5ccc(O)c4O[C@H]2C(=O)CC[C@@]3(O)[C@H]1C5 [Naloxone, reference compound]
hepatocyte CLint [2]: 16.4 ± 1.6 µL/min/1e6 cells | remaining after 240 min (human hepatocytes; positive control, human hepatocytes in suspension, 240 min): 4.8 ± 1.9%
